pIC50: −log10 of the molar value.
Legend:
[1] = test system: HeLa; experiment: Ability to inhibit 50% growth of HeLa cells; type: functional, cell-based; conditions: Homo sapiens
How it was run: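 HeLa cells grown 2 days, then counted to set the baseline. Analogues added in complete medium for a further 2 days, then cells counted. Growth increase compared with untreated controls. IC50 is the concentration giving a 50% decrease in growth relative to controls.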

[2] = test system: Calf thymus DNA; experiment: Ability to displace ethidium bromide from calf thymus DNA; type: nucleic-acid assay, Bos taurus
How it was run: (§1)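 Fluorescence displacement. Ethidium bromide 1.6 μM final in 2 mM HEPES, 10 μM EDTA, 9.4 mM NaCl, pH 7.0, then DNA added at 2 μM final (DNA phosphate): calf thymus DNA, poly(dA-dT)·poly(dA-dT) or poly(dG-dC)·poly(dG-dC). Excitation 546 nm, emission 598 nm. Analogue titrated in aliquots. IC50 is the concentration halving ethidium–DNA fluorescence. Trial-to-trial variability generally <5%.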

[3] = test system: Nucleic Acid; experiment: Ability to displace ethidium bromide from double stranded synthetic poly (dG-dC); type: nucleic-acid assay; how it was run: as §1
[4] = test system: Nucleic Acid; experiment: Ability to displace ethidium bromide from double stranded synthetic Poly (dA-dT); type: nucleic-acid assay; how it was run: as §1
[5] = test system: HeLa; experiment: Ability to cause aggregation of purified HeLa cell DNA; type: functional; conditions: Homo sapiens
How it was run: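 HeLa DNA labelled via 3-day culture with 4 μCi [³H]thymidine, then phenol/chloroform extracted. 1.5 μg DNA (~20000 cpm) plus analogue at various concentrations in buffer of 25 mM Tris, 4.5 mM KCl, 3 mM MgCl₂, pH 7.6. Incubated 10 min at 37 °C, then centrifuged 2.5 min and supernatant counted.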

Compound | pIC50 [1] | pIC50 [2] | pIC50 [3] | pIC50 [4] | pIC50 [5]
NCCCNCCCCCCCCNCCCN | 4.30 | 5.31 | 5.11 | 5.42 | 4.46
NCCCNCC(F)(F)CN | – | < 2.00 | – | – | –
NCCCNCCCC(F)(F)NCCCN | – | 3.85 | – | – | 2.60
c1ccc(CNCCCNCCCCCCCNCCCNCc2ccccc2)cc1 | 5.30 | 5.22 | 4.51 | 5.34 | 3.82
C=C(CNC)CNCCCCCCCCNCC(=C)CNC | 3.90 | 4.72 | 4.52 | 5.35 | –
NCCCNCC(F)(F)CCN | 3.82 | 3.56 | – | – | 2.51
NCCCNCCCCCCCCCCNCCCN | 5.00 | 5.10 | 4.96 | 5.38 | 3.77
c1ccc(CNCCCNCCCCCCCCCNCCCNCc2ccccc2)cc1 | 5.00 | 4.51 | 4.61 | 5.54 | 3.70
NCCCNCCCc1ccc(CCCNCCCN)cc1 | 3.80 | 5.30 | – | – | 3.60
NCC(O)CNCCCCCCCCNCC(O)CN (configuration not stated) | – | 5.28 | 4.57 | 5.37 | 3.70
c1ccc(CNCCNCCCCCCCCCCNCCNCc2ccccc2)cc1 | 5.70 | 3.22 | 2.80 | 3.15 | < 2.10
NCCCNC(F)(F)CCCN | – | 3.06 | 3.05 | 3.00 | 2.15
c1ccc(CNCCCCNCCCCCCCNCCCCNCc2ccccc2)cc1 | < 3.30 | 5.00 | 4.70 | 5.49 | 4.02
NCCCNCCCCCCCCCNCCCN | 4.52 | 4.92 | 4.80 | 5.35 | –
CNC(C)CCNCCCCCCCNCCC(C)NC (configuration not stated) | – | 5.19 | 4.82 | 5.30 | 4.00
c1ccc(CCNCCCNCCCCCCCNCCCNCCc2ccccc2)cc1 | 4.70 | 5.10 | 4.97 | 5.55 | 4.07
NCCCc1ccc(CCCN)cc1 | 3.40 | 3.40 | – | – | 2.52
c1ccc(CNCCNCCCCCCNCCNCc2ccccc2)cc1 | 4.12 | 3.10 | – | – | 2.62
c1ccc(CNCCCNCCCCCNCCCNCc2ccccc2)cc1 | 4.10 | 4.92 | 4.66 | 5.35 | –
c1ccc(NCCCNCCCCCCCNCCCNc2ccccc2)cc1 | – | 4.10 | – | – | –
c1ccc(CNCCNCCCCCCCNCCNCc2ccccc2)cc1 | 4.22 | 3.22 | 3.50 | 3.77 | 3.22
CNC/C(=C\Cl)CNCCCCCCCNC/C(=C/Cl)CNC | 3.90 | 4.92 | 4.46 | 5.30 | –
NCCCNCCCN [NORSPERMIDINE] | 4.00 | 3.66 | 3.43 | 3.85 | 2.52
NCCCCN [PUTRESCINE] | 2.10 | 2.35 | 2.28 | 2.29 | 1.92

Other lines, results leading:

pIC50 [1] | pIC50 [2] | pIC50 [3] | pIC50 [4] | pIC50 [5] | Compound
3.70 | 4.82 | 4.71 | 5.41 | 3.82 | CCNCCCNCCCCCCCCNCCCNCC
< 3.30 | 4.70 | 4.40 | 5.38 | 3.47 | CCCCNCCCNCCCCCCCCNCCCNCCCC
< 3.30 | 4.77 | 4.60 | 5.42 | 3.66 | CCCNCCCNCCCCCCCCNCCCNCCC
3.46 | 2.84 | – | – | < 1.82 | NCCCCSCCCN
4.82 | 4.89 | 4.49 | 5.38 | 3.52 | c1ccc(CNCCCNCCCCCCCCNCCCNCc2ccccc2)cc1
– | 5.12 | 4.90 | 5.38 | – | CC(N)CCNCCCCCCCCNCCC(C)N (configuration not stated)
4.00 | 5.15 | 4.90 | 5.44 | 3.74 | CC(CCN)NCCCCCCCCNC(C)CCN (configuration not stated)
6.00 | 4.48 | 4.59 | 5.51 | 3.40 | c1ccc(CNCCCNCCCCCCCCCCNCCCNCc2ccccc2)cc1
< 3.30 | 4.89 | 4.70 | 5.35 | – | CNCC(C)CNCCCCCCCNCC(C)CNC (configuration not stated)
4.22 | 5.26 | 4.60 | 5.00 | 4.07 | c1ccc(CNCCCNCCCCCCNCCCNCc2ccccc2)cc1
4.05 | 5.12 | – | – | – | NCCCNCCCC1CCC(CCCNCCCN)CC1 (configuration not stated)
4.70 | 5.12 | 4.92 | 5.33 | 4.00 | c1ccc(CCCNCCCNCCCCCCCNCCCNCCCc2ccccc2)cc1
– | 5.09 | 4.74 | 4.98 | 3.40 | NCC(=O)CNCCCCCCCCNCC(=O)CN
< 3.30 | 4.92 | 4.70 | 5.47 | 3.98 | c1ccc(CNCCCCNCCCCCCCCNCCCCNCc2ccccc2)cc1
– | 5.31 | 4.64 | 5.35 | 3.96 | NCC(O)CNCCCCCCCNCC(O)CN (configuration not stated)
3.70 | 5.42 | 5.27 | 5.59 | 4.43 | NCCCNCCCCCCCNCCCN
3.52 | 5.00 | 4.69 | 5.42 | 3.60 | CCCNCCCNCCCCCCCNCCCNCCC
4.00 | 4.96 | 4.70 | 5.40 | 3.70 | CCNCCCNCCCCCCCNCCCNCC
5.00 | 5.00 | 4.77 | 5.31 | 4.40 | c1ccc(CNCCCNCCCCNCCCNCc2ccccc2)cc1
< 3.30 | 5.10 | 4.98 | 5.52 | – | CC(CN)CNCCCCCCCNCC(C)CN (configuration not stated)
3.30 | 5.22 | 4.96 | 5.46 | 3.82 | CNCCCNCCCCCCCNCCCNC
< 3.30 | 4.92 | 4.46 | 5.30 | – | C/C=C(\CNC)CNCCCCCCCNC/C(=C/C)CNC
4.70 | 3.89 | 4.00 | 4.40 | 3.12 | c1ccc(CNCCNCCCCCCCCNCCNCc2ccccc2)cc1
4.00 | 3.89 | 3.52 | 3.96 | 2.82 | NCCCCNCCCN [SPERMIDINE]
4.30 | 5.37 | 5.22 | 5.55 | 4.15 | NCCCNCCCCNCCCN [SPERMINE]
